As usually defined, the AUC is concentration integrated over time. Low readings indicate low exposure, high ones high exposure.

A short description of data set [1]: AUC in rat at 10 mg/kg, po after 0 to 6 hrs. It is filed as ADME, organism-based. Also on record: time < 6 hr, dose 10 mg/kg, route oral. Particulars: plasma.
Data set [2] concerns Mus musculus. In words: Plasma A-beta-40 level in Tg CRND8 mouse at 30 mg/kg, sc after 3 hrs. The class given is functional. To be noted: route subcutaneous. The gist of the method: (§1)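 Tg CRND8 transgenic mice, acute single dose of 30 mpk, oral or sub-cutaneous. Plasma Aβ40 measured 3 h after dosing and expressed as % reduction.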
In data set [3] the test system is Mus musculus. The experiment in a line: Plasma A-beta-40 level in Tg CRND8 mouse at 30 mg/kg, po after 3 hrs. The class given is functional. The gist of the method:
as §1

In data set [1], `CC[C@@H]1CCC[C@H](C2(OC(=O)N3CC4CCC(C3)N4CCO)CC2)N1S(=O)(=O)c1ccc(F)cc1` (mixture of isomers) had an AUC at 6 h of 1780 ng·h/mL.

`CC[C@@H]1CCC[C@H](C2(OC(=O)N3CC4CCC(C3)N4CCO)CC2)N1S(=O)(=O)c1ccc(F)c(F)c1` (mixture of isomers) had an AUC at 6 h in data set [1] of 1330 ng·h/mL.

On to `CC[C@@H]1CCC[C@H](C2(OC(=O)N3CC4CCC(C3)N4CCO)CC2)N1S(=O)(=O)c1ccc(Cl)cc1` (mixture of isomers), for which the Activity in data set [2] was 85%. The compound also had an AUC at 6 h in data set [1] of 939 ng·h/mL.

`CC[C@@H]1CCC[C@H](C2(OC(=O)N3CCN(CCO)[C@@H](C)C3)CC2)N1S(=O)(=O)c1ccc(Cl)cc1` (racemic) had an AUC at 6 h in data set [1] of 1870 ng·h/mL.

For the compound `CC[C@@H]1CCC[C@H](C2(OC(=O)N3CCN(C(C)(C)CO)CC3)CC2)N1S(=O)(=O)c1ccc(Cl)cc1` (racemic), the Activity in data set [2] amounted to 91%; in data set [3], 96%. This compound also displayed an AUC at 6 h in data set [1] of 892 ng·h/mL.

In data set [2], `CC[C@@H]1CCC[C@H](C2(OC(=O)N3CCN(C(C)(C)CO)CC3)CC2)N1S(=O)(=O)c1ccc(F)cc1` (racemic) displayed an Activity of 59%. The compound also had an AUC at 6 h in data set [1] of 405 ng·h/mL.

`CC[C@@H]1CCC[C@H](C2(OC(=O)N3CCN(CCO)C[C@@H]3C)CC2)N1S(=O)(=O)c1ccc(Cl)cc1` (racemic) gave an AUC at 6 h in data set [1] of 3410 ng·h/mL.

For the compound `CC[C@@H]1CCC[C@H](C2(OC(=O)N3CCC(CCO)(OC)CC3)CC2)N1S(=O)(=O)c1ccc(Cl)cc1` (racemic), the AUC at 6 h in data set [1] was 81 ng·h/mL.

Compound `CC[C@@H]1CCC[C@H](C2(OC(=O)N3CCC(N4CCCCC4)CC3)CC2)N1S(=O)(=O)c1cc(F)cc(F)c1` (racemic) returned an AUC at 6 h in data set [1] of 296 ng·h/mL. Against the preceding compound, the AUC at 6 h is about 3.7-fold higher.

The values above are taken from ChEMBL document CHEMBL1137438, “Small conformationally restricted piperidine N-arylsulfonamides as orally active gamma-secretase inhibitors” (Bioorg Med Chem Lett, 2007).
